The results in this text go back to ChEMBL document CHEMBL1152834, “Synthesis and potential anticonvulsant activity of new N-3-substituted 5,5-cyclopropanespirohydantoins” (2009).

Common to all, as to type: functional
Experiment [1] deals with Mus musculus. Put plainly: Anticonvulsant activity in mouse assessed as inhibition of subcutaneous pentylenetetrazole-induced seizures at 20 mg/kg, po. In short, it runs like this: (§1)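 Male Kunming mice (20 ± 2.0 g) received oral test agent suspended in 0.5% carboxymethyl cellulose–0.9% saline. Pentylenetetrazole 70 mg/kg in 0.9% saline was then injected subcutaneously in the scruff of the neck. Protection meant no threshold seizure, i.e. no single clonic spasm episode lasting at least 5 s.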

In experiment [2] the test system is Mus musculus. Kind of experiment: Anticonvulsant activity in mouse assessed as inhibition of subcutaneous pentylenetetrazole-induced seizures at 40 mg/kg, po. In short, it runs like this:
as §1

For experiment [3], the system named is Mus musculus. Put plainly: Anticonvulsant activity in mouse assessed as inhibition of maximal electroshock-induced seizures at 30 mg/kg, po. In short, it runs like this:
(§2)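 Male Kunming mice (20 ± 2.0 g), 10 per group, given test agent orally as a suspension in 0.5% carboxymethyl cellulose–0.9% saline. After 1 h, a 25 mA shock was delivered through ear electrodes for 0.25 s. Protection was scored as abolition of the hind limb tonic extensor component. Results are given as animals protected/animals tested.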

Experiment [4] deals with Mus musculus. Put plainly: Anticonvulsant activity in mouse assessed as inhibition of subcutaneous pentylenetetrazole-induced seizures at 80 mg/kg, po. The method in brief: as §1
In experiment [5] the test system is Mus musculus. Kind of experiment: Anticonvulsant activity in mouse assessed as inhibition of maximal electroshock-induced seizures at 7.5 mg/kg, po. The method in brief: as §2
For experiment [6], the system named is Mus musculus. Kind of experiment: Anticonvulsant activity in mouse assessed as inhibition of maximal electroshock-induced seizures at 15 mg/kg, po. The method in brief: as §2

SMILES strings stand for the structures.

`CN1C(=O)NC2(CC2(C)C)C1=O` (stereo not drawn): the inhibition in vivo at 20 mg/kg in the experiment on Mus musculus [1] amounted to 20%. Further, in the experiment with Mus musculus [2], the inhibition in vivo at 40 mg/kg was 30%. The inhibition in vivo at 30 mg/kg in the experiment on Mus musculus [3] stood at 90%. Moreover, the inhibition in vivo at 80 mg/kg with Mus musculus [4] was found to be 60%. For the same compound, the inhibition in vivo at 7.5 mg/kg with Mus musculus [5] was determined as 40%. Further, the inhibition in vivo at 15 mg/kg in the experiment on Mus musculus [6] came to 50%.

With `CCC(CO)N1C(=O)NC2(CC2(C)C)C1=O` (stereo not drawn), the inhibition in vivo at 20 mg/kg in the experiment with Mus musculus [1] was 20%. Further, the inhibition in vivo at 40 mg/kg in the experiment on Mus musculus [2] is 40%. Also, the inhibition in vivo at 30 mg/kg in the experiment with Mus musculus [3] stood at 90%. Also, the inhibition in vivo at 80 mg/kg in the experiment on Mus musculus [4] worked out at 70%. Besides, in the experiment with Mus musculus [5], the inhibition in vivo at 7.5 mg/kg is 30%. For the same compound, in the experiment with Mus musculus [6], the inhibition in vivo at 15 mg/kg amounted to 50%.

On to `CCCC(CCC)C(=O)O` [VALPROATE SODIUM], for which the inhibition in vivo at 20 mg/kg in the experiment on Mus musculus [1] came out at 30%. The inhibition in vivo at 40 mg/kg in the experiment with Mus musculus [2] was 50%. The inhibition in vivo at 80 mg/kg in the experiment on Mus musculus [4] amounted to 80%.

Consider `CC1(C)CC12NC(=O)NC2=O` (stereo not drawn), for which the inhibition in vivo at 30 mg/kg in the experiment on Mus musculus [3] turned out to be 50%.

With `Cc1ccc(N2C(=O)NC3(CC3(C)C)C2=O)cc1` (stereo not drawn), the inhibition in vivo at 30 mg/kg with Mus musculus [3] worked out at 50%.

Take `CC1(C)CC12NC(=O)N(c1cc(Cl)cc(Cl)c1)C2=O` (stereo not drawn): the inhibition in vivo at 30 mg/kg in the experiment with Mus musculus [3] came out at 50%.

Consider `CC(C)N1C(=O)NC2(CC2(C)C)C1=O` (stereo not drawn), for which the inhibition in vivo at 30 mg/kg in the experiment on Mus musculus [3] worked out at 70%.

Turning to `COc1ccc(N2C(=O)NC3(CC3(C)C)C2=O)cc1` (stereo not drawn), the inhibition in vivo at 30 mg/kg in the experiment with Mus musculus [3] came out at 60%.

`O=C1N=C(O)NC1(c1ccccc1)c1ccccc1` [PHENYTOIN SODIUM]: in the experiment on Mus musculus [3], the inhibition in vivo at 30 mg/kg was 90%. Besides, in the experiment on Mus musculus [5], the inhibition in vivo at 7.5 mg/kg amounted to 20%. Also, the inhibition in vivo at 15 mg/kg in the experiment with Mus musculus [6] was 50%.

Regarding `CC1(C)CC12NC(=O)N(c1ccc(F)cc1)C2=O` (stereo not drawn), the inhibition in vivo at 20 mg/kg with Mus musculus [1] came to 30%. In the experiment with Mus musculus [2], the inhibition in vivo at 40 mg/kg is 50%. The inhibition in vivo at 30 mg/kg in the experiment with Mus musculus [3] worked out at 80%. Besides, the inhibition in vivo at 80 mg/kg in the experiment on Mus musculus [4] was 70%. In addition, the inhibition in vivo at 7.5 mg/kg in the experiment with Mus musculus [5] is 30%. Moreover, the inhibition in vivo at 15 mg/kg with Mus musculus [6] was found to be 50%.

As to `CCCCN1C(=O)NC2(CC2(C)C)C1=O` (stereo not drawn), the inhibition in vivo at 20 mg/kg in the experiment with Mus musculus [1] amounted to 30%. The inhibition in vivo at 40 mg/kg with Mus musculus [2] is 40%. Moreover, the inhibition in vivo at 30 mg/kg in the experiment on Mus musculus [3] was 90%. Further, in the experiment on Mus musculus [4], the inhibition in vivo at 80 mg/kg stood at 60%. For the same compound, the inhibition in vivo at 7.5 mg/kg in the experiment on Mus musculus [5] was 20%. In addition, the inhibition in vivo at 15 mg/kg with Mus musculus [6] worked out at 50%.

In the case of `CC1(C)CC12NC(=O)N(c1ccc([N+](=O)[O-])cc1)C2=O` (stereo not drawn), the inhibition in vivo at 30 mg/kg with Mus musculus [3] worked out at 60%.

`CC1(C)CC12NC(=O)N(c1ccccc1)C2=O` (stereo not drawn): the inhibition in vivo at 20 mg/kg in the experiment on Mus musculus [1] was 20%. Moreover, the inhibition in vivo at 40 mg/kg in the experiment with Mus musculus [2] is 40%. The inhibition in vivo at 30 mg/kg with Mus musculus [3] was 80%. Besides, the inhibition in vivo at 80 mg/kg with Mus musculus [4] is 60%. Moreover, in the experiment on Mus musculus [5], the inhibition in vivo at 7.5 mg/kg stood at 20%. Besides, the inhibition in vivo at 15 mg/kg in the experiment with Mus musculus [6] turned out to be 40%.

Regarding `CC1(C)CC12NC(=O)N(Cc1ccccc1)C2=O` (stereo not drawn), in the experiment on Mus musculus [3], the inhibition in vivo at 30 mg/kg amounted to 70%.
